Screens as filed in PubChem BioAssay.
Rows were chosen to be rich in hits. Some 2.3% of all compounds tested hit in one or more screens of this group.
TRPC4 potent – allosterically enhances the mouse TRPC4 cation channel; Q9QUQ5; B-score at 10 µM; HEK293 TRPC4beta/mu-opioid, DAMGO EC20, Fluo-4 Ca2+ flux; stronger effect = higher value; actives 0.42% (n = 310,000);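 active = B-score of calcium response area above 5 SD of library B-scores, with initial fluorescence ratio within 5 SD of library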
TRPC4 act – TRPC4 (mouse) channel activation | HEK293 TRPC4beta/mu-opioid, Fluo4 calcium fluorescence; stronger effect = higher value | Q9QUQ5 | B-score at 10 µM | actives 0.49% (n = 310,000);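 active = B-score above 5 SD of library B-scores, and initial fluorescence ratio not above library mean plus 5 SD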;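 note: positive B-score marks a calcium rise read as TRPC4 activation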
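Assay system – TRPC4beta and mu-opioid receptor HEK293 stable cells · Measured by – Fluo4 fluorescence, kinetic · Schedule – dye loading 45 min room temperature, 110 s kinetic read · Read-out – B-scored integrated calcium fluorescence ratio · Controls – buffer and maximal DAMGO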
TRPC6 inhibitor – mouse TRPC6 channel inhibition. B-score at 10 µM. HEK293-TRPC6, membrane potential dye, ACh-evoked depolarization; stronger effect = lower value. actives 1.1% (n = 310,000);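 active = B-score under library mean minus 3 SD, initial fluorescence not abnormally high, positive integrated signal ratio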;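 note: B-score derived from integrated fluorescence ratio over the kinetic read; more negative B-score means stronger inhibition of depolarization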
TRPC4 block – TRPC4 (mouse) channel inhibition | Q9QUQ5 | HEK293 TRPC4beta/mu-opioid, DAMGO-evoked Fluo4 calcium flux; stronger effect = lower value | B-score at 10 µM | actives 0.39% (n = 300,000);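 active = B-score over 3 SD under the library average, no early fluorescence shift, positive overall ratio signal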
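Assay system: HEK293 cells with stable TRPC4beta plus mu-opioid receptor expression. Dosing: single dose. Measured by: Fluo4 Ca2+ flux fluorescence. Also added: DAMGO in two steps, submaximal then maximal. Read-out: B score from integrated Fluo4 fluorescence ratio.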
TRPC6 act – activates the mouse TRPC6 cation channel; Q61143; HEK293-TRPC6 membrane potential dye fluorescence; stronger effect = higher value; B-score at 10 µM; actives 0.13% (n = 310,000); AID 2550;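 active = B-score of the integrated fluorescence ratio above library mean plus 3 SD, and starting fluorescence ratio within library mean plus 5 SD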;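 note: higher score means more depolarization so channel activation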
TRPC4 spec 2 – second check of whether TRPC6 inhibitors also affect mouse TRPC4; actives 42% (n = 920); inhibition, % at 10 µM; shares compounds with TRPC6 inhibitor; HEK293 TRPC4/MOR, membrane potential dye fluorescence; channel activated by saturating DAMGO dose; AID 2776;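 active = compounds whose fluorescence signal differed from control wells by over 3 SD, either direction, in both duplicate plates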
TRPC4 spec – mouse TRPC4 off-target activity of TRPC6 inhibitors; HEK293 TRPC4/mu-opioid, membrane potential fluorescence; actives 61% (n = 920); shares compounds with TRPC6 inhibitor; activity change, negative = inhibition, % at 10 µM;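 active = rise or fall in signal beyond 3 SD of buffer-only wells in both replicate plates, either sign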;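 note: integrated kinetic ratio of fluorescence range over baseline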
HEK293 MPD ctr 2-1 – second check of TRPC6 inhibitor effects in parental HEK293 cells. shares compounds with TRPC6 inhibitor. parental HEK293 membrane potential dye fluorescence; maximal acetylcholine challenge after compound addition. signal change vs control, % at 10 µM. actives 31% (n = 920);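 active = membrane potential signal moving either way by over 3 SD of the maximum-effect control, in both duplicate plates, meaning non-specific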
HEK293 MPD ctr-1 – parental HEK293 nonspecific activity of TRPC6 inhibitors. shares compounds with TRPC6 inhibitor. parental HEK293 membrane potential dye fluorescence. membrane potential signal change, % at 10 µM. actives 60% (n = 920);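 active = membrane potential signal shifting up or down by more than 3 SD of buffer-only wells, on both duplicate plates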
HEK293 MPD ctr-2 – counter-screen for TRPC6 modulators: effect in parental HEK293 cells; shares compounds with TRPC6 inhibitor; membrane potential dye fluorescence; membrane potential signal change, % at 10 µM; actives 51% (n = 2,400); AID 488924;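 active = membrane potential signal moves up or down beyond 5 SD from buffer-only wells, on both duplicate plates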
HEK293 MPD ctr 2-2 – second check of TRPC6 modulator effects in parental HEK293 cells. shares compounds with TRPC6 inhibitor. membrane potential dye fluorescence; after compound, maximal acetylcholine stimulation. inhibition, % at 10 µM. actives 14% (n = 2,400). AID 488926;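 active = membrane potential signal drops by more than 5 SD from the mean control signal, in both duplicate plates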
TRPC4 ctr mod – selectivity of TRPC6 modulators against mouse TRPC4; shares compounds with TRPC6 inhibitor; HEK293 TRPC4/mu-opioid, membrane potential fluorescence; percent change from control (negative = decrease, positive = increase), % at 10 µM; actives 69% (n = 2,400); AID 488927;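 active = membrane potential signal moved up or down beyond 5 SD of buffer control wells, in both duplicate plates, actives on both sides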
TRPC4/MOR inh 2 – second check of whether TRPC6 modulators also affect mouse TRPC4; inhibition, % at 10 µM; HEK293 TRPC4/mu-opioid, membrane potential dye fluorescence; stimulated with maximal-effect DAMGO; AID 488928; shares compounds with TRPC6 inhibitor; actives 55% (n = 2,400);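 active = drop in membrane potential signal beyond 5 SD of the control wells in both duplicate plates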;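 note: TRPC4 counter screen for TRPC6 hits run under conditions tuned for TRPC6 not TRPC4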
TRPC6 inh conf – mouse TRPC6 inhibitor confirmation | shares compounds with TRPC6 inhibitor | HEK293-TRPC6, membrane potential dye, ACh-evoked depolarization | inhibition, % at 10 µM | actives 43% (n = 3,300) | AID 488960;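 active = fluorescence ratio falls more than 5 SD below the full-stimulation control mean, in both duplicate runs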;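 note: integrated fluorescence ratio of peak minus minimum over baseline after agonist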
TRPC6 act conf – mouse TRPC6 activator confirmation | actives 11% (n = 2,800) | AID 488961 | HEK293-TRPC6 membrane potential dye fluorescence, FDSS | activation, % at 10 µM | shares compounds with TRPC6 inhibitor;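 active = ratio signal rise beyond 5 SD above unstimulated control wells' mean, seen in both duplicate runs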
Large screens that a line does not name were inactive (follow-up assays come after a bar, where shown).

CNc1nc(SCC(=O)Nc2ccccc2)nc(N2CCOCC2)n1	none
Cc1nc(Cl)c(C(=O)NCc2ccccc2)c(C)c1Cl	none
COc1cccc(-c2nc(C(=O)NCCCN3CCOCC3)cc3c2[nH]c2ccccc23)c1	TRPC6 inhibitor -7.3 | TRPC4 spec 2 inactive | TRPC4 spec -10% | HEK293 MPD ctr 2-1 inactive | HEK293 MPD ctr-1 -158% | TRPC6 inh conf inactive | TRPC6 act conf inactive
COCOc1ccc(C=O)cc1OCOC	none
CCOCCCNC(=O)c1oc2ccc3c(c2c1C)C(O)CC(C)(C)O3 (configuration not stated)	none
Cc1ccc(SCC(=O)NNC(=O)c2ccccc2)cc1C	none
C=CCSc1nc(-c2ccc(OC)cc2)c(C#N)c(=O)n1CC=C	none
C/C(=N\Nc1nc2ccccc2[nH]1)c1ccc2c(c1)OCO2	TRPC6 inhibitor -10.2, TRPC4 block -8 | TRPC4 spec 2 40.5% | TRPC4 spec -19.5% | HEK293 MPD ctr 2-1 37.5% | HEK293 MPD ctr-1 -346.5% | TRPC6 inh conf 58.5% | TRPC6 act conf inactive
Cc1cc(NC(=O)c2coc(=O)c(Br)c2)ccc1C(C)C	none
Cc1ccc(-c2cc3cccc[n+]3cc2-c2ccc(C)cc2)cc1	TRPC6 inhibitor -5.8 | HEK293 MPD ctr-2 -134% | HEK293 MPD ctr 2-2 inactive | TRPC4 ctr mod -20% | TRPC4/MOR inh 2 29% | TRPC6 inh conf 60% | TRPC6 act conf inactive
CCCCCCn1nc(C(=O)N(CCOC)c2c(N)n(CCCC)c(=O)[nH]c2=O)c2ccccc2c1=O	none
COc1ccc(N2C(=O)CSC23C(=O)Nc2ccccc23)cc1 (configuration not stated)	none
CN1CCN(C(=O)C2CCN(c3ncc(C(F)(F)F)cc3Cl)CC2)CC1	TRPC6 inhibitor -5.18 | HEK293 MPD ctr-2 inactive | HEK293 MPD ctr 2-2 inactive | TRPC4 ctr mod inactive | TRPC4/MOR inh 2 inactive | TRPC6 inh conf inactive | TRPC6 act conf inactive
C[N+]1(C)CCCC(OC(=O)C(O)(c2ccccc2)c2ccccc2)C1 (configuration not stated)	TRPC6 inhibitor -13 | TRPC4 spec 2 inactive | TRPC4 spec inactive | HEK293 MPD ctr 2-1 -23% | HEK293 MPD ctr-1 inactive | TRPC6 inh conf 94% | TRPC6 act conf inactive
CCN(CCCNC(=O)CN1C(=O)COc2ccc(S(=O)(=O)N3CCC(C)CC3)cc21)Cc1ccccc1	none
CCOC(=O)c1ccc(NC(=O)Oc2cc(C)c(Cl)cc2C(C)C)cc1	TRPC6 inhibitor -9.9 | HEK293 MPD ctr-2 126% | HEK293 MPD ctr 2-2 inactive | TRPC4 ctr mod 13% | TRPC4/MOR inh 2 31% | TRPC6 inh conf inactive | TRPC6 act conf inactive
O=c1c2c(-c3ccccc3)csc2ncn1/N=C/c1ccc(O)c([N+](=O)[O-])c1	none
Cn1cc(CN2CCCC(CO)(Cc3cccc(Cl)c3)C2)cn1 (configuration not stated)	none
Clc1ccc(OCCCCCN2CCCC2)c(Br)c1	TRPC6 inhibitor -5.1 | HEK293 MPD ctr-2 121% | HEK293 MPD ctr 2-2 inactive | TRPC4 ctr mod 22% | TRPC4/MOR inh 2 34% | TRPC6 inh conf inactive
Oc1sc(C=Nc2ccccc2)c2ccccc12	TRPC6 act 12.9 | HEK293 MPD ctr-2 322.5% | HEK293 MPD ctr 2-2 inactive | TRPC4 ctr mod 139.0% | TRPC4/MOR inh 2 45.5% | TRPC6 inh conf inactive | TRPC6 act conf inactive
CC(C)c1c(O)nc(SCCC(=O)O)[nH]c1=O	none
C=CCNC(=O)N1CCCC(C(=O)c2cccc(OC(C)C)c2)C1 (configuration not stated)	none
CN(C)CCOC1c2ccccc2C=Cc2ccccc21	TRPC6 inhibitor -5.5 | HEK293 MPD ctr-2 124% | HEK293 MPD ctr 2-2 84% | TRPC4 ctr mod 22% | TRPC4/MOR inh 2 42% | TRPC6 inh conf 68%
Cc1ccc(Nc2n[nH]c(C)c2[N+](=O)[O-])cc1	none
Cc1c(Cl)cccc1NC(=O)Nc1cc(C(C)(C)C)on1	none
CSCC[C@H](NC(=O)c1ccco1)c1nnc2ccccn12	none
O=C(NCCCn1ccnc1)c1cc2cc([N+](=O)[O-])ccc2oc1=O	TRPC6 inhibitor -5 | HEK293 MPD ctr-2 -83% | HEK293 MPD ctr 2-2 inactive | TRPC4 ctr mod -15% | TRPC4/MOR inh 2 inactive | TRPC6 inh conf inactive | TRPC6 act conf inactive
COC(=O)CC(N)c1ccc(OC)c2ccccc12 (configuration not stated)	TRPC6 inhibitor -5.3 | HEK293 MPD ctr-2 inactive | HEK293 MPD ctr 2-2 inactive | TRPC4 ctr mod inactive | TRPC4/MOR inh 2 inactive | TRPC6 inh conf inactive | TRPC6 act conf inactive
c1ccc(-c2cnnc(N3CCCCC3)n2)cc1	TRPC6 inhibitor -6.9 | TRPC4 spec 2 inactive | TRPC4 spec 0.7% | HEK293 MPD ctr 2-1 inactive | HEK293 MPD ctr-1 inactive | TRPC6 inh conf 72%
CCCCCCOC(=O)c1ccc(N)cc1	TRPC6 inhibitor -5.5 | HEK293 MPD ctr-2 inactive | HEK293 MPD ctr 2-2 inactive | TRPC4 ctr mod inactive | TRPC4/MOR inh 2 34% | TRPC6 inh conf inactive | TRPC6 act conf inactive
CCN(CC)CCCNC(=S)N1CCn2c(nc3ccccc32)C1	none
